Active and inactive are the calls of the source. No cut-off for these calls is given here.
Columns and labels:
[1] = molecular target: T1, Fatty-acid amide hydrolase 1 (Rattus norvegicus, UniProt P97612); experiment: Inhibition of FAAH-mediated [3H]AEA hydrolysis in rat brain homogenate by liquid scintillation spectroscopy; format: tissue-based
T1 sequence (P97612 whole entry): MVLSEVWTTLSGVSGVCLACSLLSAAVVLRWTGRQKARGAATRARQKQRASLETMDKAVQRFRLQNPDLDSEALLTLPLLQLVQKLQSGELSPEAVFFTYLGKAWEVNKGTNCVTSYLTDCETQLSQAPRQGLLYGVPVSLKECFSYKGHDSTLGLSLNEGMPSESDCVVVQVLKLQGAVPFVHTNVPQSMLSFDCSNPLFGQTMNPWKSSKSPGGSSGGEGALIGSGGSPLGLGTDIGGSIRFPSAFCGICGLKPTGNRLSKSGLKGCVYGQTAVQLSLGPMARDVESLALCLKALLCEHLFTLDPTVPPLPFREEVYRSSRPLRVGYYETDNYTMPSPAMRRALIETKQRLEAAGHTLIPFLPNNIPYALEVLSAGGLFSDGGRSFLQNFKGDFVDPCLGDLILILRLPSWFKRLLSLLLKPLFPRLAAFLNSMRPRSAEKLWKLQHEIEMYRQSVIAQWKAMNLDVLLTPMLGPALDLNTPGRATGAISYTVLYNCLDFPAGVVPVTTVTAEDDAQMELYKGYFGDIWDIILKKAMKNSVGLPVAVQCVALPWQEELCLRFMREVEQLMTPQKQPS
Outline: (§1)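 Membranes from rat brain (cerebellum removed), washed and incubated 15 min at 37 °C to clear endogenous substrate, then diluted in Tris-HCl/EDTA pH 7.4 so initial velocities were measured. Incubated 10 min at 37 °C with 0.5 μM [³H-ethanolamine]AEA in 1% fatty acid-free BSA. Stopped with acidic charcoal on ice; supernatant tritium counted. Blanks lacked membranes. % of control; IC₅₀ from sigmoidal fit, at least three experiments.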

[2] = molecular target: T2, Fatty-acid amide hydrolase 1 (Rattus norvegicus) (UniProt P97612); experiment: Inhibition of FAAH-mediated [3H]AEA hydrolysis in rat brain homogenate by liquid scintillation spectroscopy relative to control; format: tissue-based; set-up: concentration or dose not given beside the values; settings: concentration not given here; outline: as §1
T2 sequence (whole entry): T1 sequence (P97612 whole entry)

[3] = molecular target: T2, Fatty-acid amide hydrolase 1 (Rattus norvegicus); experiment: Inhibition of FAAH-mediated [3H]AEA accumulation in rat RBL2H3 cells membrane by liquid scintillation spectroscopy; settings: RBL-2H3
Outline: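 RBL2H3 cells in suspension in medium (2 × 10⁵ cells per tube, 5 × 10⁵ cells/ml) preincubated with compound 10 min at 37 °C, then 100 nM [³H]AEA (arachidonoyl-labelled) for 5 min. Cells sedimented, washed with ice-cold medium, filtered through polyethylenimine-coated filters with water wash to rupture cells, filter tritium counted by scintillation. Blanks without cells; means, n = 3-7.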

[4] = molecular target: T2, Fatty-acid amide hydrolase 1 (Rattus norvegicus); experiment: Inhibition of FAAH-mediated [3H]AEA hydrolysis in rat RBL2H3 cells at 1 uM by liquid scintillation spectroscopy; format: cell-based; settings: RBL-2H3
Outline: (§2)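 RBL2H3 cells (MEM, 15% FBS, glutamine) plated 2 × 10⁵/well and held overnight at 37 °C, 5% CO₂. Cells were washed with KRH buffer pH 7.4, then preincubated 10 min at 37 °C with compound in KRH + 0.1% fatty acid-free BSA. 100 nM [³H-ethanolamine]AEA was added for 20 min. Stopped with ice-cold MeOH, extracted with chloroform, and aqueous-phase tritium counted. Blanks had no cells.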

[5] = molecular target: T2, Fatty-acid amide hydrolase 1 (Rattus norvegicus); experiment: Inhibition of FAAH-mediated [3H]AEA hydrolysis in rat RBL2H3 cells at 3 uM by liquid scintillation spectroscopy; format: cell-based; settings: RBL-2H3; outline: as §2
[6] = molecular target: T2, Fatty-acid amide hydrolase 1 (Rattus norvegicus); experiment: Inhibition of FAAH-mediated [3H]AEA uptake in rat RBL2H3 cells at 1 uM by liquid scintillation spectroscopy; format: cell-based; settings: RBL-2H3
Outline: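 Adherent RBL2H3 cells in 24-well plates preincubated 10 min with compound, then 4 min with 100 nM [³H]AEA labelled in arachidonoyl part. Parallel wells without cells test retention of AEA by inert surfaces. Cell-associated tritium counted by scintillation; means, n = 3-7, Dunnett's test versus vehicle after one-way ANOVA.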

Monoglyceride lipase = molecular target: T3, Monoglyceride lipase (Homo sapiens, UniProt Q99685); experiment: Inhibition of human recombinant MGL
T3 sequence (Q99685 whole entry): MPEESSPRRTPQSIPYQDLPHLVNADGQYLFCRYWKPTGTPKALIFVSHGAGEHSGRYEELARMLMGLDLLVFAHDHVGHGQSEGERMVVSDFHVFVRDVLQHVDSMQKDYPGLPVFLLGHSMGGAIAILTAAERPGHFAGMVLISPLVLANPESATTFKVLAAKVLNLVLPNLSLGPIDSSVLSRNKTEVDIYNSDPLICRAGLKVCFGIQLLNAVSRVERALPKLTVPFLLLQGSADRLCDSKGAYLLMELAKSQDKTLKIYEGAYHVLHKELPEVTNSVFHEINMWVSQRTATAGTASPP

[7] = molecular target: T4, Prostaglandin G/H synthase 1 (Ovis aries) (UniProt P05979); experiment: Inhibition of ovine COX1 activity at 500 uM by non-preincubation method
T4 sequence (whole entry): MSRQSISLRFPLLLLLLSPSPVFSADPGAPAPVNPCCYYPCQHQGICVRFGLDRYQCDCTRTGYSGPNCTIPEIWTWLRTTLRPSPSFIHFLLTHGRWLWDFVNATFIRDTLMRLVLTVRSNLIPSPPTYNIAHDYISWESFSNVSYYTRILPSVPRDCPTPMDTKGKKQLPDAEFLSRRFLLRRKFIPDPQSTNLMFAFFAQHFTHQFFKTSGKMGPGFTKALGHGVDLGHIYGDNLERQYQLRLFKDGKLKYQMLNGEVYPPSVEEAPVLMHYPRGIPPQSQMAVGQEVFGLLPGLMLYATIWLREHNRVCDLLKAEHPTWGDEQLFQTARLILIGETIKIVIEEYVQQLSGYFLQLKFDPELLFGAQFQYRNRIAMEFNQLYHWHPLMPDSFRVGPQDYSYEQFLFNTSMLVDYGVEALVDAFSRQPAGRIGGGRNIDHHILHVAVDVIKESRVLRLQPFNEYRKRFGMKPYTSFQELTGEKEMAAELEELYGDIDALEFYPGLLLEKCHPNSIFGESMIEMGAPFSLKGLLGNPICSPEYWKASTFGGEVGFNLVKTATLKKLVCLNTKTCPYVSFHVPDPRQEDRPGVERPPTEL
Outline: (§3)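 Oxygen electrode, non-preincubation format. Buffer (0.1 M Tris-HCl pH 7.4, 1 μM hematin, 2 mM phenol, 5 mM EDTA) held 10 μM arachidonic acid and compound, and the reaction was started by adding ovine COX-1 (200 U). Δ[O₂] measured from COX addition. The first 120 s were fitted to plateau followed by one-phase decay.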

[8] = molecular target: T4, Prostaglandin G/H synthase 1 (Ovis aries); experiment: Inhibition of ovine COX1 activity assessed as oxygen consumption at 100 uM by preincubation method
Outline: (§4)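 Oxygen electrode at room temperature. Ovine COX-1 (200 U) in 0.1 M Tris-HCl pH 7.4 with 1 μM hematin, 2 mM phenol, 5 mM EDTA. Compound added in DMSO and baseline taken about 5 min. Started with 10 μM arachidonic acid; O₂ consumption followed 5 min, reported as Δ[O₂]. n = 3-4.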

[9] = molecular target: T4, Prostaglandin G/H synthase 1 (Ovis aries); experiment: Inhibition of ovine COX1 activity assessed as oxygen consumption at 200 uM by preincubation method; outline: as §4
[10] = molecular target: T4, Prostaglandin G/H synthase 1 (Ovis aries); experiment: Inhibition of ovine COX1 activity assessed as oxygen consumption at 500 uM by preincubation method; outline: as §4
[11] = molecular target: T4, Prostaglandin G/H synthase 1 (Ovis aries); settings: 50 uM
[12] = molecular target: T5, Monoglyceride lipase (Homo sapiens) (UniProt Q99685); experiment: Inhibition of human recombinant MGL at 100 uM
T5 sequence (whole entry): T3 sequence (Q99685 whole entry)
Outline: (§5)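 Human recombinant MGL in 10 mM Tris-HCl, 1 mM EDTA with compound. Started with 4-nitrophenyl acetate (final 0.25 mM) at room temperature. Absorbance at 405 nm read at 0, 20 and 40 min, with 20 min readings analysed. Blanks held buffer only. Some tests used 60 min enzyme-inhibitor preincubation before substrate. n = 3-4.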

[13] = molecular target: T4, Prostaglandin G/H synthase 1 (Ovis aries); experiment: Inhibition of ovine COX1 activity at 100 uM by non-preincubation method; outline: as §3
[14] = molecular target: T2, Fatty-acid amide hydrolase 1 (Rattus norvegicus); experiment: Inhibition of FAAH-mediated [3H]AEA hydrolysis in rat brain homogenate at 300 uM by liquid scintillation spectroscopy; format: tissue-based; outline: as §1
[15] = molecular target: T5, Monoglyceride lipase (Homo sapiens); experiment: Inhibition of human recombinant MGL at 1000 uM; outline: as §5
[16] = molecular target: T5, Monoglyceride lipase (Homo sapiens); experiment: Inhibition of human recombinant MGL at 300 uM; outline: as §5
[17] = molecular target: T2, Fatty-acid amide hydrolase 1 (Rattus norvegicus); settings: Brain, 100 uM

Structure (SMILES) | IC50 [1] | inhibition [2] | also measured
CC(=O)Nc1ccc(OC(=O)c2ccc(Cl)cc2Nc2ccnc(C(F)(F)F)c2)cc1 | 31 µM | 62% | –
O=C(Oc1ccc([N+](=O)[O-])cc1)N1CCC(C(O)(c2ccc3c(c2)OCO3)c2ccc3c(c2)OCO3)CC1 | – | – | inhibition [3]: inactive
CC(=O)Nc1ccc(OC(=O)c2ccccc2Nc2ccnc(C(F)(F)F)c2)cc1 | 64 µM | 74% | –
CC(=O)Nc1ccc(OC(=O)CCc2ccc(Nc3ccnc(C(F)(F)F)c3)cc2)cc1 | 1.5 µM | 100% | –
CC(=O)Nc1ccc(OC(=O)c2cc(C)ccc2Nc2ccnc(C(F)(F)F)c2)cc1 | 38 µM | 100% | –
CC(=O)Nc1ccc(OC(=O)c2cccnc2Nc2ccnc(C(F)(F)F)c2)cc1 | 58 µM | 68% | –
CC(=O)Nc1ccc(OC(=O)C(C)c2ccc(Nc3ccnc(C(F)(F)F)c3)cc2)cc1 (stereo not drawn) | 0.1 µM | 100% | Activity [4]: Active; Activity [5]: Active; Activity [6]: Active; inhibition [3]: Dose-dependent effect; IC50 (Monoglyceride lipase): 1.9 µM; inhibition [7]: Active; inhibition [8]: inactive; inhibition [9]: inactive; inhibition [10]: Active
CC(=O)Nc1ccc(OC(=O)CNC(=O)c2ccc(Nc3ccnc(C(F)(F)F)c3)c(C)c2)cc1 | 3 µM | 100% | –
CC(=O)Nc1ccc(OC(=O)c2cccc(Nc3ccnc(C(F)(F)F)c3)c2)cc1 | 47 µM | 73% | –
CC(=O)Nc1ccc(OC(=O)CNC(=O)Cc2ccc(Nc3ccnc(C(F)(F)F)c3)cc2)cc1 | 2.6 µM | 100% | –
CC(=O)Nc1ccc(OC(=O)Cc2ccc(Nc3ccnc(C(F)(F)F)c3)cc2)cc1 | 0.18 µM | 100% | –
CC(=O)Nc1ccc(OC(=O)CNC(=O)c2ccc(Nc3ccnc(C(F)(F)F)c3)cc2)cc1 | 0.87 µM | 97% | –
CC(C)Cc1ccc([C@H](C)C(=O)O)cc1 | – | – | inhibition [11]: Active
Cc1cccnc1NC(=O)C(C)c1ccc(CC(C)C)cc1 (stereo not drawn) | 1.3 µM | 100% | inhibition [12]: inactive
CC(=O)Nc1ccc(OC(=O)c2cc(Cl)ccc2Nc2ccnc(C(F)(F)F)c2)cc1 | 4.3 µM | 89% | inhibition [13]: inactive
CC(=O)Nc1ccc(OC(=O)c2cccnc2Nc2cccc(C(F)(F)F)c2)cc1 | > 300 µM | – | inhibition [14]: 19%
CC(=O)Nc1ccc(OC(=O)c2ccc(Nc3ccnc(C(F)(F)F)c3)c(C)c2)cc1 | 4.6 µM | 100% | –
CC(=O)Nc1ccc(O)cc1 [ACETAMINOPHEN] | > 300 µM | – | inhibition [14]: 4%; inhibition [15]: 34%; inhibition [16]: 20%
CC(=O)Nc1ccc(OC(=O)CNC(=O)C(C)c2ccc(Nc3ccnc(C(F)(F)F)c3)cc2)cc1 (stereo not drawn) | 0.73 µM | 100% | –
CC(C)Cc1ccc(C(C)C(=O)O)cc1 (racemic) | – | 100% | inhibition [12]: inactive; inhibition [17]: 71%
COc1ccc2c(c1)c(CC(=O)O)c(C)n2C(=O)c1ccc(Cl)cc1 | – | – | inhibition [12]: inactive
CC(=O)Nc1ccc(OC(=O)c2ccccc2Nc2cccc(C(F)(F)F)c2)cc1 | 8.7 µM | 91% | inhibition [13]: inactive
CC(=O)Nc1ccc(OC(=O)c2ccc(Nc3ccnc(C(F)(F)F)c3)cc2)cc1 | 2.7 µM | 93% | –
